Measurements published in ChEMBL document CHEMBL4251573, “Synthesis and biological evaluation of N-substituted 3-oxo-1,2,3,4-tetrahydro-quinoxaline-6-carboxylic acid derivatives as tubulin polymerization inhibitors” (Eur J Med Chem, 2018).
Activity calls are given as the source filed them. The calls are words filed in the database; no cut-off is given here.

What was measured:
HeLa [1] = assay: Induction of apoptosis in human HeLa cells assessed as viable cells at 0.15 uM after 24 hrs by annexin V-FITC/propidium iodide staining-based flow cytometric method (reference value: 97.39%); type: functional; conditions: read-out: Activity
HeLa [2] = assay: Induction of apoptosis in human HeLa cells assessed as membrane blebbing at 0.10 to 0.20 uM by microscopic method; type: functional, cell-based
How it was run: (§1)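 Morphology of HeLa cells was examined by light microscopy after 24 h exposure to 0.10, 0.15 or 0.20 μM, or 0.1% DMSO, alongside the annexin V/PI experiment.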

HeLa [3] = assay: Cell cycle arrest in human HeLa cells assessed as accumulation at G0/G1 phase at 0.15 uM after 24 hrs by propidium iodide staining-based flow cytometric method (reference value: 62.2%); type: functional
HeLa [4] = assay: Induction of apoptosis in human HeLa cells assessed as viable cells at 0.10 uM after 24 hrs by annexin V-FITC/propidium iodide staining-based flow cytometric method (reference value: 97.39%); type: functional; conditions: read-out: Activity
HeLa [5] = assay: Induction of apoptosis in human HeLa cells assessed as early apoptotic cells at 0.15 uM after 24 hrs by annexin V-FITC/propidium iodide staining-based flow cytometric method (reference value: 2.31%); type: functional
HeLa [6] = assay: Induction of apoptosis in human HeLa cells after 24 hrs by annexin V-FITC/propidium iodide staining-based flow cytometric method; type: functional, cell-based
Tubulin = assay: Inhibition of tubulin (unknown origin) polymerization after 40 mins by fluorescence assay; type: protein-complex assay, Homo sapiens
How it was run: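 Fluorescence-based kit assay. Compounds, in duplicate, were warmed 1 min at 37 °C, then cold tubulin mix was added (2 mg/mL tubulin in 80 mM PIPES pH 6.9, 2.0 mM MgCl2, 0.5 mM EGTA, 1.0 mM GTP, 15% glycerol). Assembly was read at ex 360/em 450 nm each minute for 1 h at 37 °C; 0.1% DMSO vehicle. IC50 is the concentration halving assembly extent at 40 min, from four concentrations.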

HeLa [7] = assay: Induction of apoptosis in human HeLa cells assessed as plasmatorrhexis at 0.10 to 0.20 uM by microscopic method; type: functional, cell-based; how it was run: as §1
HeLa [8] = assay: Cell cycle arrest in human HeLa cells assessed as accumulation at S phase at 0.25 uM after 24 hrs by propidium iodide staining-based flow cytometric method (reference value: 10.3%); type: functional
HeLa [9] = assay: Cell cycle arrest in human HeLa cells assessed as accumulation at sub G1 phase at 0.20 uM after 24 hrs by propidium iodide staining-based flow cytometric method (reference value: 7.6%); type: functional
SMMC-7721 = assay: Antiproliferative activity against human SMMC7721 cells after 72 hrs by MTT assay; type: functional, cell-based; conditions: SMMC-7721, 72 h
How it was run: (§2)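 HeLa and SMMC-7721 cells in log phase were seeded at 4000-6000 cells/well. After 24 h, quadruplicate wells were treated with a series of concentrations for 72 h. DMSO stocks were 5 mmol/L, with final DMSO below 0.1%. MTT (10 mg/mL in PBS) was added for 4 h, medium replaced with DMSO, and OD read at 490 nm. IC50 came from at least five concentrations; mean and SD of at least three independent experiments.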

HeLa [10] = assay: Induction of apoptosis in human HeLa cells assessed as early apoptotic cells at 0.20 uM after 24 hrs by annexin V-FITC/propidium iodide staining-based flow cytometric method (reference value: 2.31%); type: functional
HeLa [11] = assay: Cell cycle arrest in human HeLa cells assessed as accumulation at S phase at 0.10 uM after 24 hrs by propidium iodide staining-based flow cytometric method (reference value: 10.3%); type: functional
HeLa [12] = assay: Cell cycle arrest in human HeLa cells assessed as accumulation at sub G1 phase at 0.10 uM after 24 hrs by propidium iodide staining-based flow cytometric method (reference value: 7.6%); type: functional
HeLa [13] = assay: Cell cycle arrest in human HeLa cells assessed as accumulation at G2/M phase at 0.25 uM after 24 hrs by propidium iodide staining-based flow cytometric method (reference value: 19.9%); type: functional
HeLa [14] = assay: Cell cycle arrest in human HeLa cells assessed as accumulation at sub G1 phase at 0.15 uM after 24 hrs by propidium iodide staining-based flow cytometric method (reference value: 7.6%); type: functional
HeLa [15] = assay: Induction of apoptosis in human HeLa cells assessed as late apoptotic cells at 0.20 uM after 24 hrs by annexin V-FITC/propidium iodide staining-based flow cytometric method (reference value: 0.15%); type: functional
HeLa [16] = assay: Cell cycle arrest in human HeLa cells assessed as accumulation at G0/G1 phase at 0.25 uM after 24 hrs by propidium iodide staining-based flow cytometric method (reference value: 62.2%); type: functional
HeLa [17] = assay: Induction of apoptosis in human HeLa cells assessed as necrotic cells at 0.20 uM after 24 hrs by annexin V-FITC/propidium iodide staining-based flow cytometric method (reference value: 0.15%); type: functional
K562 = assay: Antiproliferative activity against human K562 cells after 72 hrs by MTT assay; type: functional, cell-based; conditions: K562, 72 h
How it was run: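 K562 cells were grown in RPMI 1640 with 10% FBS at 37 °C in 5% CO2, then seeded at 4000-6000 cells/well. Quadruplicate wells were exposed to drug for 72 h, with final DMSO below 0.1%. After 4 h with MTT, solubilizer (10% SDS, 5% isobutyl alcohol, 0.01 M HCl) was added for 12 h, then OD read at 490 nm. IC50 came from at least five concentrations; mean and SD of at least three experiments.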

HeLa [18] = assay: Cell cycle arrest in human HeLa cells assessed as accumulation at S phase at 0.15 uM after 24 hrs by propidium iodide staining-based flow cytometric method (reference value: 10.3%); type: functional
HeLa [19] = assay: Induction of apoptosis in human HeLa cells assessed as early apoptotic cells at 0.10 uM after 24 hrs by annexin V-FITC/propidium iodide staining-based flow cytometric method (reference value: 2.31%); type: functional
HeLa [20] = assay: Antiproliferative activity against human HeLa cells after 72 hrs by MTT assay; type: functional, cell-based; how it was run: as §2
HeLa [21] = assay: Cell cycle arrest in human HeLa cells assessed as accumulation at G2/M phase at 0.15 uM after 24 hrs by propidium iodide staining-based flow cytometric method (reference value: 19.9%); type: functional
HeLa [22] = assay: Cell cycle arrest in human HeLa cells assessed as accumulation at G2/M phase at 0.20 uM after 24 hrs by propidium iodide staining-based flow cytometric method (reference value: 19.9%); type: functional
HeLa [23] = assay: Cell cycle arrest in human HeLa cells assessed as accumulation at G0/G1 phase at 0.20 uM after 24 hrs by propidium iodide staining-based flow cytometric method (reference value: 62.2%); type: functional
HeLa [24] = assay: Cell cycle arrest in human HeLa cells assessed as accumulation at sub G1 phase at 0.25 uM after 24 hrs by propidium iodide staining-based flow cytometric method (reference value: 7.6%); type: functional
HeLa [25] = assay: Induction of apoptosis in human HeLa cells assessed as cell shrinkage at 0.10 to 0.20 uM by microscopic method; type: functional, cell-based; how it was run: as §1

- IC50 (Tubulin): 3970 nM
- IC50 (SMMC-7721): 71 nM
- IC50 (K562): 164 nM
- IC50 (HeLa [20]): 126 nM
Structure (SMILES): COC(=O)c1ccc2c(c1)NC(=O)CN2C(=O)c1cc(OC)c(OC)c(OC)c1
- viability at 0.15 µM (HeLa [1]): 69.7%
- Activity (HeLa [2]): Active
- Activity (HeLa [3]): 30.6%
- viability at 0.1 µM (HeLa [4]): 76.1%
- Activity (HeLa [5]): 16.5%
- Activity (HeLa [6]): Dose-dependent effect
- Activity (HeLa [7]): Active
- Activity (HeLa [8]): 8.3%
- Activity (HeLa [9]): 32.9%
- Activity (HeLa [10]): 17.05%
- Activity (HeLa [11]): 9.9%
- Activity (HeLa [12]): 13.1%
- Activity (HeLa [13]): 44.6%
- Activity (HeLa [14]): 31.6%
- Activity (HeLa [15]): 14.4%
- Activity (HeLa [16]): 13.8%
- Activity (HeLa [17]): 6.36%
- Activity (HeLa [18]): 8.3%
- Activity (HeLa [19]): 12.1%
- Activity (HeLa [21]): 29.2%
- Activity (HeLa [22]): 40.4%
- Activity (HeLa [23]): 18.4%
- Activity (HeLa [24]): 33.1%
- Activity (HeLa [25]): Active
